Reference: ChEMBL document CHEMBL1122155, “Synthesis and biological evaluation of novel pyrimidine nucleoside analogues of 1,4-oxathiane, 1,4-dithiane, and 1,4-dioxane” (1982)
Several values for one entry are separate records, joined by “and”; a condition that tells them apart may be missing. Equal entries are not always repeated.

Legend:
K562 [1] = experiment: In vitro antitumor activity against human erythroleukemia K-562 cells; type: functional
Method in brief: (§1)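 L1210 and K-562 cells grown in RPMI 1640 with 10% fetal calf serum plus penicillin/streptomycin. Suspensions of 10^3–10^4 cells/mL were plated, and compound (Me2SO stock diluted in medium) was added the following day. Final Me2SO was 0.5%, with two wells per concentration. Cells were counted by Coulter counter at 5–6 days. ID50 was taken from log-log concentration vs cell number plots, with untreated controls as 100%.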

L1210 [2] = experiment: In vitro antitumor activity against mouse […] leukemia L1210 cells; type: functional; method in brief: as §1
MDAY-D2 = experiment: In vitro antitumor activity (tumor cell growth inhibition) against MDAY-D2 cells; type: functional, Mus musculus
Method in brief: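 MDAY-D2 cells in Alpha MEM with 10% fetal calf serum, penicillin and streptomycin. Seeded at 10^3–10^4 cells/mL. Next day, compound dissolved in Me2SO and diluted in medium was added (final 0.5% Me2SO), with duplicate wells per concentration. Coulter counts after 5–6 days, before controls reached maximal density. ID50 was read from log-log plots of concentration vs cell number, with controls as 100%.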

K562 [3] = experiment: In vitro antitumor activity (tumor cell growth inhibition) against human erythroleukemia K-562 cells; type: functional; method in brief: as §1
L1210 [4] = experiment: In vitro antitumor activity (tumor cell growth inhibition) against mouse […] leukemia L1210; type: functional; method in brief: as §1
K562 [5] = experiment: In vitro antitumor activity (tumor cell growth inhibition) against human erythroleukemia K-562; type: functional; method in brief: as §1
L1210 [6] = experiment: In vitro antitumor activity against mouse […] leukemia L1210; type: functional
Method in brief: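 L1210 cells in RPMI 1640 with 10% fetal calf serum and penicillin/streptomycin were seeded at 10^3-10^4 cells/mL. Compounds were dissolved in Me2SO, diluted in medium, and added the next day (final 0.5% Me2SO, matching controls), in duplicate wells. After 5-6 days, before controls peaked, cells were Coulter-counted. ID50 was read from log-log concentration vs cell-number plots, with controls as 100%.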

SMILES | ID50 (K562 [1]) | ID50 (L1210 [2]) | ID50 (MDAY-D2) [µM] | further results
O=c1[nH]c(=O)n(C2COCCS2)cc1F (stereo not drawn) | >1.06 mM l-1 and >1.05 mM l-1 | > 1060 µM | 4600 | –
O=c1ccn(C2CSCCS2)c(=O)[nH]1 (stereo not drawn) | > 1050 µM | 240 µM | – | –
O=c1[nH]c(=O)n(C2COCCO2)cc1F (stereo not drawn) | >1.09 mM l-1 and >0.97 mM l-1 | > 970 µM | > 1000 | –
O=c1[nH]c(=O)n(C2CSCCS2)cc1F (stereo not drawn) | > 1020 µM | 0.65 mM l-1 and 0.23 mM l-1 | 500 | –
O=c1[nH]c(=O)n(C2COCC[S+]2[O-])cc1F (stereo not drawn) | > 1010 µM | – | – | ID50 (K562 [3]): > 990 µM
O=c1[nH]c(=O)n(C2CSCCO2)cc1F (stereo not drawn) | >1 mM l-1 and 0.46 mM l-1 | > 1010 µM | 1400 | –
O=c1[nH]c(=O)n(C2=COCCS2)cc1F | – | – | – | ID50 (L1210 [4]): 20 µM; ID50 (K562 [5]): 380 µM
Cc1cn(C2CSCCS2)c(=O)[nH]c1=O (stereo not drawn) | 670 µM | 0.23 mM l-1 and 0.21 mM l-1 | – | –
O=c1[nH]cc(F)c(=O)[nH]1 [FLUOROURACIL] | 0.0023 mM l-1 and 0.0046 mM l-1 | – | 0.2 | –
O=c1[nH]c(=O)n(C2CCCO2)cc1F (stereo not drawn) [TEGAFUR] | – | – | – | ID50 (L1210 [6]): 8.4 µM
